From ChEMBL document CHEMBL1143388 (Bioorg Med Chem, 2009)

Columns and labels:
[1] = biological target: Mu-type opioid receptor (Rattus norvegicus, UniProt P33535); assay: Binding affinity to rat MOPR expressed in CHO cells; type: cell-based
Procedure, shortened: (§1)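 Competitive displacement of [3H]diprenorphine from membranes of CHO cells stably transfected with rat MOPR or mouse DOPR. Buffer: 50 mM Tris-HCl, pH 7.4, with 1 mM EGTA. Ki values were derived from inhibition curves. Each value is the mean of at least three independent experiments run in duplicate.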

[2] = biological target: Delta-type opioid receptor (Mus musculus, UniProt P32300); assay: Binding affinity to mouse DOPR expressed in CHO cells; type: cell-based; procedure, shortened: as §1
[3] = biological target: T1, Kappa-type opioid receptor (Homo sapiens, UniProt P41145); assay: Agonist activity at human KOPR expressed in CHO cells assessed as enhancement of [35S]GTPgammaS binding at 10 uM relative to U50488; type: functional, cell-based
[4] = biological target: T1, Kappa-type opioid receptor; assay: Displacement of [3H]diprenorphine from human KOPR expressed in CHO cells; type: cell-based
[5] = biological target: T1, Kappa-type opioid receptor; assay: Agonist activity at human KOPR expressed in CHO cells assessed as enhancement of [35S]GTPgammaS binding; type: functional, cell-based

Chain of Mu-type opioid receptor (P33535 whole entry): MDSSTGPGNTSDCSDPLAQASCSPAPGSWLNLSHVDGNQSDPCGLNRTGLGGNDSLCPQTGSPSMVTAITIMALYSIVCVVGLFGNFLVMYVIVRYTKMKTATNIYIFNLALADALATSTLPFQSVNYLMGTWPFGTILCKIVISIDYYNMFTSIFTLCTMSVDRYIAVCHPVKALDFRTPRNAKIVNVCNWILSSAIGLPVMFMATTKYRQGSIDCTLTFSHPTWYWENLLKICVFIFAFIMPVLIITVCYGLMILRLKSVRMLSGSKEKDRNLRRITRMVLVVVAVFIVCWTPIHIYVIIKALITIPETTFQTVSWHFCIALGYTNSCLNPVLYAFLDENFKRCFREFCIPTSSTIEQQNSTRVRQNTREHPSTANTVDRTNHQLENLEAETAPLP
T1 sequence (P41145 whole entry): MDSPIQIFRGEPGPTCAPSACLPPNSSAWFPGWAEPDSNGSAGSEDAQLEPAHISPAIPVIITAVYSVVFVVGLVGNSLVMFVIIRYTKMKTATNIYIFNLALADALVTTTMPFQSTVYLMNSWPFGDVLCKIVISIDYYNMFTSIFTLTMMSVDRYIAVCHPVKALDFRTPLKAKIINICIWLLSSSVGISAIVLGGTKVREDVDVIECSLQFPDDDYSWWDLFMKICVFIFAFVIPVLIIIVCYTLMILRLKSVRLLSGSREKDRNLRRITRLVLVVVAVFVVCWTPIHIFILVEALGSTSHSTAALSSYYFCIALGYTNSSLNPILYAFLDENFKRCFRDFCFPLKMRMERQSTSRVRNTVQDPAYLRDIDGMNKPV
Chain of Delta-type opioid receptor (P32300 whole entry): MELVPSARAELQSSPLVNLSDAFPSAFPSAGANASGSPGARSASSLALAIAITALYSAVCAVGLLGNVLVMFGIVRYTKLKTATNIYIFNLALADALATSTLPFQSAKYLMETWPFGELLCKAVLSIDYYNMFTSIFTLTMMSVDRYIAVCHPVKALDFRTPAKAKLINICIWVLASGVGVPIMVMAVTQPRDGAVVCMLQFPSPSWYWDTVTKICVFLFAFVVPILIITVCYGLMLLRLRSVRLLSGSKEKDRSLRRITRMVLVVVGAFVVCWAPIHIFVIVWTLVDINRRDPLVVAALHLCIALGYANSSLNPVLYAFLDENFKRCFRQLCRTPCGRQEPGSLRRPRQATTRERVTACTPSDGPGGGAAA

Row | SMILES | Ki [1] [µM] | Ki [2] [µM] | Emax [3] [%] | Ki [4] [µM] | EC50 [5] [µM]
1 | COC(=O)[C@@H]1C[C@H](OC(C)=O)C(=O)[C@H]2[C@@]1(C)CC[C@H]1C(=O)O[C@H](c3ccoc3Br)C[C@]21C | > 1 | > 1 |  |  | 
2 | CCOC[C@@H]1C[C@]2(C)[C@H]3C(=O)[C@@H](OC(C)=O)C[C@@H](C(=O)OC)[C@]3(C)CC[C@H]2C(=O)O1 | > 1 | > 1 |  |  | 
3 | COC(=O)[C@@H]1C[C@H](OC(C)=O)C(=O)[C@H]2[C@@]1(C)CC[C@H]1C(=O)O[C@H]([C@H](O)c3ccco3)C[C@]21C | > 1 | > 1 | 111 |  | 
4 | COC(=O)[C@@H]1C[C@H](OC(C)=O)C(=O)[C@H]2[C@@]1(C)CC[C@H]1C(=O)O[C@H](C(=O)OC(C)C)C[C@]21C | > 1 | > 1 | 94 |  | 
5 | COC(=O)[C@@H]1C[C@H](OC(C)=O)C(=O)[C@H]2[C@@]1(C)CC[C@H]1C(=O)O[C@H](C(=O)c3cnccn3)C[C@]21C | > 1 | > 1 | 103 |  | 
6 | COC(=O)[C@@H]1C[C@H](OC(C)=O)C(=O)[C@H]2[C@@]1(C)CC[C@H]1C(=O)O[C@H](COC(C)=O)C[C@]21C | > 1 | > 1 | 113 |  | 
7 | COC(=O)[C@@H]1C[C@H](OC(C)=O)C(=O)[C@H]2[C@@]1(C)CC[C@H]1C(=O)O[C@H](C(=O)O)C[C@]21C | > 1 | > 1 | 99 | 0.055 | 0.167
8 | COC[C@@H]1C[C@]2(C)[C@H]3C(=O)[C@@H](OC(C)=O)C[C@@H](C(=O)OC)[C@]3(C)CC[C@H]2C(=O)O1 | > 1 | > 1 | 98 |  | 
9 | C=Cc1occc1[C@@H]1C[C@]2(C)[C@H]3C(=O)[C@@H](OC(C)=O)C[C@@H](C(=O)OC)[C@]3(C)CC[C@H]2C(=O)O1 | > 1 | > 1 | 120 |  | 
10 | COC(=O)[C@@H]1C[C@]2(C)[C@H]3C(=O)[C@@H](OC(C)=O)C[C@@H](C(=O)OC)[C@]3(C)CC[C@H]2C(=O)O1 | > 1 | > 1 | 99 |  | 
11 | CCOC(=O)[C@@H]1C[C@]2(C)[C@H]3C(=O)[C@@H](OC(C)=O)C[C@@H](C(=O)OC)[C@]3(C)CC[C@H]2C(=O)O1 | > 1 | > 1 | 94 |  | 
12 | COC(=O)[C@@H]1C[C@H](OC(C)=O)C(=O)[C@H]2[C@@]1(C)CC[C@H]1C(=O)O[C@H](C(=O)c3cccs3)C[C@]21C | > 1 | > 1 | 103 |  | 
